The text below walks through data of PubChem BioAssay AID623920 (The Scripps Research Institute Molecular Screening Center, 2012).

For orientation: pIC50 means −log10 of the IC50, conventionally taken in molar units. In general, IC50 refers to the point on the concentration scale where inhibition reaches its midpoint.

The target of the assay is RecBCD enzyme subunit RecC (Escherichia coli (strain K12)) + RecBCD enzyme subunit RecB (Escherichia coli (strain K12)) (UniProt P07648+P08394). In words: purified RecBCD nuclease inhibitors, dose response, counter-screen for AddAB inhibitor project, biochemical, radioactivity readout, powder samples (AID 623920). Conditions: [3H] dsDNA nuclease, TCA-soluble radioactivity. Put shortly:
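System: Purified Escherichia coli RecBCD helicase-nuclease enzyme | Input: RecBCD enzyme at 0.15 units (4.5 nM) per reaction | Medium: pH 8.5 Tris, MgCl2, ATP | Replication: Triplicate | Read-out: IC50 from percent RecBCD activity | Schedule: Reaction 20 min, 37 °C | Technique: TCA-soluble radioactivity by scintillation | Control set: Enzyme-free background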
(Counterscreens check selectivity or assay interference.)

pIC50: −log10 of the molar value. “And” between values parts separate entries of the source, which are not always exact repeats. Equal entries are not always repeated. The source made the active and inactive calls.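 Rule for the calls: active = compounds halving RecBCD DNA-cutting activity at 52000 nM or lower IC50; inactive = the rest.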

Chain of RecBCD enzyme subunit RecC (Escherichia coli (strain K12)) + RecBCD enzyme subunit RecB (Escherichia coli (strain K12)) (P07648 whole entry, looked up): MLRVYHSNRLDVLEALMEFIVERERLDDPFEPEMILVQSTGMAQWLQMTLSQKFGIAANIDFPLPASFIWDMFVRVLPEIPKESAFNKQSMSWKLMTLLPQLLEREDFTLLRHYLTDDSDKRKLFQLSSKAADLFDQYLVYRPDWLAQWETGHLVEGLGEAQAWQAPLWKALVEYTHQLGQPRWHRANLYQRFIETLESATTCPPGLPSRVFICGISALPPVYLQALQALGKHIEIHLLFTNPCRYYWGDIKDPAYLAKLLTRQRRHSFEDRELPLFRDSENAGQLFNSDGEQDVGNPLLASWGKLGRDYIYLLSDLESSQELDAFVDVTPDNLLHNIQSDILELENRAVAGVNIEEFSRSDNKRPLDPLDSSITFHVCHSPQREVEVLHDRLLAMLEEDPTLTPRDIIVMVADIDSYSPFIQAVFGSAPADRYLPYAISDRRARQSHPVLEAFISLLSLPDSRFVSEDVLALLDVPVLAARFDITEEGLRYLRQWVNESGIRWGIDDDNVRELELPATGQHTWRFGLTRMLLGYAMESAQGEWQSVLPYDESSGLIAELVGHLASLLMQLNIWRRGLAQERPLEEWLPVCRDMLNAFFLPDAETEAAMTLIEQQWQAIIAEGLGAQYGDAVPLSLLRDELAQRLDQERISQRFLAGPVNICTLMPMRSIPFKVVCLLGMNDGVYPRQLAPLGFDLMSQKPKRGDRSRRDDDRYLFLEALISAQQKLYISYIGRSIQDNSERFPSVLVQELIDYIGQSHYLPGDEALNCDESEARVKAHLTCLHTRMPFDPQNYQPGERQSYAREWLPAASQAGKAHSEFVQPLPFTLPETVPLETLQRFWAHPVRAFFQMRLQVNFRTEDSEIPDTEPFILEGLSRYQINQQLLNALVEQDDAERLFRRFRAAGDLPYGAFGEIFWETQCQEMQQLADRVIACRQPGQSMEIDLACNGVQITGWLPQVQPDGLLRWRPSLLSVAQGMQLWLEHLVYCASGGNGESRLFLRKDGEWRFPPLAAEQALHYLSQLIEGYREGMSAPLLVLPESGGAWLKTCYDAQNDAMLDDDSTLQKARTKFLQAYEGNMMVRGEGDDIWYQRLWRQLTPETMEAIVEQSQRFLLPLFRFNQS
Chain of RecBCD enzyme subunit RecC (Escherichia coli (strain K12)) + RecBCD enzyme subunit RecB (Escherichia coli (strain K12)) (P08394 whole entry, looked up): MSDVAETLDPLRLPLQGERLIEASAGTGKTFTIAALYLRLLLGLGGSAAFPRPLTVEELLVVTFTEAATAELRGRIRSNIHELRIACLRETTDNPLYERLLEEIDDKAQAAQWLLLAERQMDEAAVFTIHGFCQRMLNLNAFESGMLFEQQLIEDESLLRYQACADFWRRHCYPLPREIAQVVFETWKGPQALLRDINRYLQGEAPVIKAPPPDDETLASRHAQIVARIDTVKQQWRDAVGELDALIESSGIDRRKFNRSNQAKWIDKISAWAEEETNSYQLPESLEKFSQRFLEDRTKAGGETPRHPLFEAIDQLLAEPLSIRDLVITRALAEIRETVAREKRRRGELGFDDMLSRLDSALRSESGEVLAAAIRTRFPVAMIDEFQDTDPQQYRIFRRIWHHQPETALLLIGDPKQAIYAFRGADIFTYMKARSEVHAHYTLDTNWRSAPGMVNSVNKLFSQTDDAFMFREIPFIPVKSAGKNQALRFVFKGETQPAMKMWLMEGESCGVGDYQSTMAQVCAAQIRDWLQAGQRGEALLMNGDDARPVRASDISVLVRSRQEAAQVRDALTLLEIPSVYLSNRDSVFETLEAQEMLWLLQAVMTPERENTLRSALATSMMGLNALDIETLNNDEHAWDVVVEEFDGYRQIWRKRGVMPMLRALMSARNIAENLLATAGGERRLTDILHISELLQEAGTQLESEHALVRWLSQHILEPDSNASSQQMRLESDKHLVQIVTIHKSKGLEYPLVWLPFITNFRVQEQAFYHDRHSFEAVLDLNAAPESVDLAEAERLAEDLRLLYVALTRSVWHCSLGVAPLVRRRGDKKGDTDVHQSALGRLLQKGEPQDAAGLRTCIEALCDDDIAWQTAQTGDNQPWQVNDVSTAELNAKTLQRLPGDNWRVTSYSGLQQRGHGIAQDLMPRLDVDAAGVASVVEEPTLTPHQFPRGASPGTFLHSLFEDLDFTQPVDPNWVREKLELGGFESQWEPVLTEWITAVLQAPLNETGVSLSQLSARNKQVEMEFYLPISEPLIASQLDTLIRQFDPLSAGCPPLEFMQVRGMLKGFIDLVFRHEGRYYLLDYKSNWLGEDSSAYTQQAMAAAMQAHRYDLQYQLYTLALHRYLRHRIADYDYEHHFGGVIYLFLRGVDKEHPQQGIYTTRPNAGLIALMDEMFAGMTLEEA

With `CCn1cc(C(=O)O)c(=O)c2cnc(N3CCN(C(=S)NC(=O)c4cccc(C)c4)CC3)nc21`, the pIC50 was 5.05.

With `O=C(OCC(=O)c1cccs1)c1ccc([N+](=O)[O-])o1`, the IC50 was > 100 µM (inactive).

`Cc1sc(NC(=O)c2ccc(Br)o2)c(C#N)c1C`: the negative-log IC50 (pIC50) is 4.33.

With `CCn1cc(C(=O)O)c(=O)c2cnc(N3CCN(C(=S)NCc4ccccc4)CC3)nc21`, the pIC50 was 4.70.

On to `CC1(C)Cc2c(sc(NC(=O)c3ccco3)c2C#N)CO1`, for which the IC50 was > 100 µM (inactive).

In the case of `O=C(Nc1ccc(N2CCOCC2)cc1)c1ccc([N+](=O)[O-])o1`, the IC50 is > 100 µM (inactive).

Turning to `N#Cc1c(NC(=O)c2ccccc2C(=O)O)sc2c1CCCC2`, the IC50 is > 100 µM (inactive).

As to `CCn1cc(C(=O)O)c(=O)c2cnc(N3CCN(C(=S)Nc4ccccc4C(F)(F)F)CC3)nc21`, the pIC50 was 4.89 and 4.40.

Consider `CCn1cc(C(=O)O)c(=O)c2cc(F)c(N3CCN(C(=S)Nc4cccc(C(F)(F)F)c4)CC3)cc21`, for which the pIC50 was 5.52.

For `CC(=O)Nc1ccc2nc(NC(=O)c3ccc([N+](=O)[O-])o3)sc2c1`, the IC50 is > 100 µM (inactive).

Turning to `N#Cc1c(NC(=O)c2ccc([N+](=O)[O-])o2)sc2c1CCC2`, the negative logarithm of the IC50 (pIC50) was 4.29.

In the case of `N#Cc1c(NC(=O)c2cccc(F)c2)sc2c1CCCC2`, the IC50 is > 100 µM (inactive).

As for `Cc1cccnc1NC(=O)c1ccc([N+](=O)[O-])o1`, the IC50 was > 100 µM (inactive).

For the molecule `N#Cc1c(NC(=O)c2ccco2)sc2c1CCC2`, the IC50 result was “inactive”.

In the case of `CCn1cc(C(=O)O)c(=O)c2cnc(N3CCN(C(=S)NC(C)c4ccccc4)CC3)nc21` (stereo unspecified), the pIC50 was 4.74.

On to `CCn1cc(C(=O)O)c(=O)c2cnc(N3CCN(C(=S)Nc4ccc(Cl)cc4)CC3)nc21`, for which the pIC50 is 4.96.

Consider `COC(=O)c1c(-c2ccccc2)csc1NC(=O)c1cnccn1`, for which the negative-log IC50 (pIC50) is 4.66.

As to `CNC(=O)c1c(NC(=O)c2nc(SCc3ccccc3)ncc2Cl)sc2c1CCCC2`, the IC50 result is “inactive”.

With `CCn1cc(C(=O)O)c(=O)c2cc(F)c(N3CCN(C(=S)Nc4ccccc4C(F)(F)F)CC3)cc21`, the negative-log IC50 (pIC50) is 4.40.

In the case of `C=CCn1c(Sc2ncc([N+](=O)[O-])s2)n[nH]c1=O`, the IC50 is > 166 µM (inactive).

Consider `O=C(Nc1cccc(NC(=O)c2ccccc2Cl)c1)c1ccc([N+](=O)[O-])o1`, for which the IC50 is > 100 µM (inactive).

With `O=C(NCc1cccnc1)c1ccc([N+](=O)[O-])o1`, the IC50 is > 100 µM (inactive).

For the molecule `CCn1cc(C(=O)O)c(=O)c2cnc(N3CCN(C(=S)Nc4cccc(C(F)(F)F)c4)CC3)nc21`, the pIC50 is 5.40.

With `N#Cc1c(NC(=O)c2ccccc2)sc2c1CCC2`, the IC50 was > 100 µM (inactive).

`CCn1cc(C(=O)O)c(=O)c2cnc(N3CCN(C(=S)NC4CC5CCC4C5)CC3)nc21` (stereo unspecified): the IC50 result was “inactive”.

In the case of `N#Cc1c(NC(=O)c2ccc(-c3ccccc3[N+](=O)[O-])o2)sc2c1CCCC2`, the IC50 is > 100 µM (inactive).

Take `NC(=O)c1ccsc1NC(=O)COC(=O)c1ccc([N+](=O)[O-])o1`: the IC50 was > 100 µM (inactive).

Take `Cc1ccc(C(=O)Nc2sc3c(c2C#N)CCCCC3)o1`: the IC50 was > 100 µM (inactive).

Turning to `N#Cc1c(NC(=O)c2cnccn2)sc2c1CCCC2`, the pIC50 is 4.48 and 4.38.

In the case of `O=C(Nc1ncccn1)c1ccc([N+](=O)[O-])o1`, the IC50 is > 100 µM (inactive).

As for `Cc1ccc2nc(/C(C#N)=C\c3ccc([N+](=O)[O-])o3)[nH]c2c1`, the IC50 was > 100 µM (inactive).
